Experiment: Toxicity liver stage against HepG2, at 10uM
Format: cell-based
Set-up: test concentration 10 uM, cell line HepG2-A16-CD81EGFP
Conditions: human, HepG2-A16-CD81EGFP cells; read-out: INHIBITION
Method in brief: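 Uninfected HepG2-A16-CD81EGFP cells, 3 × 10^3 per well, 1536-well, plated on prespotted compound at 10 μM final, parasite-free screening media added to match infected plates; puromycin 10 μM positive, DMSO 0.5% negative; run in parallel with 48 h PbLuc assay at 37 °C, 5% CO2; viability by CellTiter-Glo luminescence, normalized to controls.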

Structure (SMILES)	cytotoxicity at 10 µM
Cc1cccc2c1nc1n2[C@@H](CNC2CCCCC2)COC1	-51.8%
CC(C)(C)CN[C@@H]1CO[C@H](CNC(=O)C2CCCC2)[C@H]1O	-9.03%
O=S(=O)(NC[C@H]1OC[C@@H](NCc2cccs2)[C@@H]1O)c1ccccc1	3.98%
CCOC(=O)[C@@H]1[C@@H](c2ccccc2)CN2CCN(C(C)=O)C[C@H]12	9.28%
CC(C)n1cc(C(=O)NC2CN3CCC2CC3)c2ccccc21 (centres undefined)	-59.7%
Cc1nc(-n2nc(-c3cccs3)cc2N)[nH]c(=O)c1C	4.84%
CN(C)c1ncc(NS(=O)(=O)c2ccc(OC(F)(F)F)cc2)cn1	11.9%
Cc1cccc(C(=O)N2CCN(c3ccc(-n4cccc4)nn3)CC2)c1	67.1%
CNC(=O)[C@@H]1COC[C@H]2CN(C(=O)c3ccc(C)c(C)c3)C[C@H]21	11.6%
COc1ccc2c(c1)OC1(CCN(Cc3ccc(F)cc3)CC1)CC2=O	9.09%
Cc1c(-c2cc(C(F)(F)F)nc(N3CCC(N)CC3)n2)cnn1C	6.14%
Cc1nn(CC(=O)N2CCN(Cc3cn(C)nc3C)CC2)cc1Br	-6.28%
Cn1nc(C(=O)N2CCOCC2)cc1C(=O)Nc1c(Cl)cccc1Cl	12%
CCC(C)(C)n1nnnc1C(c1cccs1)N1CCc2ccccc2C1 (centres undefined)	0.237%
Cc1cnc2[nH]c(C(F)(F)F)c(CN3CCCC(CO)C3)c2c1 (centres undefined)	8.48%
CCC(=O)N1CCCC1c1nc(N(C)C)ncc1-c1ccc(Cl)cc1 (centres undefined)	5.82%
Cc1cc(O)nc(C2CN(CCO)CCO2)n1 (centres undefined)	-27.8%
COc1cccc(CC(=O)N2CCCC2c2nc(C)c(C)c(O)n2)c1 (centres undefined)	-36.9%
Cc1cc(-c2cnc(N3CCNC(=O)C3)nc2-c2ccncc2)on1	-25%
CCOCCCNCc1cc2c(C)cc(C)cc2n2c(=O)n(C)nc12	-4%
Cc1cc(C(=O)N2CCCC2c2nc(O)cc(C(C)C)n2)on1 (centres undefined)	-3.42%
CC(C)N1CCCC(Cc2cncc(Br)c2)CC1 (centres undefined)	-7.5%
CNc1cncc(C2CCCN2Cc2ccn(C)n2)n1 (centres undefined)	-6.88%
Cc1ccc(C(=O)N2CCC(O)(CN3CCc4ccccc4C3)C2)s1 (centres undefined)	-1.61%
CN(c1ccncn1)C1CC2(CCN(C(=O)Cc3cccs3)C2)C1 (centres undefined)	-5.97%
CC1CCCCN1C(=O)CCc1nnc(-c2ccccc2)o1 (centres undefined)	-4.65%
CCN(Cc1cccc2c1OCCO2)C(=O)NC(C)(C)C	-20.9%

Structure (SMILES)	cytotoxicity at 10 µM
COCC1CCN(C(=O)c2cc(O)nc(CC(C)C)c2)CC1	-2.7%
Cc1nc(CN(C)c2nccc(N(C)C)n2)cs1	-9.86%
CC1CN(C(=O)c2cnn(-c3ccccn3)c2C(C)C)CC(C)(C)O1 (centres undefined)	-3.09%
CCc1noc(C(C)N(C)Cc2cc(Br)ccc2OC)n1 (centres undefined)	-5.04%
COc1ccc(C)c(NC(=O)NCc2ncnn2C)c1	-4.27%
Cc1noc(C(C)N2CCN(c3ncnc4ccccc34)CC2)n1 (centres undefined)	17.7%
COc1cc(C2(C(=O)NC3CCN(C4CC4)CC3)CC2)ccc1C	5.16%
N#Cc1ccc(CNC2CCN(CCc3ccncc3)CC2)cc1	-5.03%
CCc1cnc(CN(C)C(=O)Nc2cnn(CC3CCCO3)c2)s1 (centres undefined)	4.03%
CCCS(=O)(=O)CCSc1cccc(C#N)c1	-3.85%
CC(CNC(=O)c1ccc(Cl)cc1F)N1CCCC1 (centres undefined)	-3.85%
Cc1ccc(S(=O)(=O)NCCCN2CCC(O)CC2)cc1Cl	8.68%
CC(=O)N1CCCN(C(=O)c2cnc(OC(C)C)c(Cl)c2)CC1	6.02%
Cc1cc(C)n(CC2CCCN2C(=O)c2ccc3c(c2)COC3)n1 (centres undefined)	1.85%
Cc1ccc(NS(=O)(=O)c2cnn(Cc3ccccc3)c2)c(C(=O)O)c1	-2.41%
Cn1cc(C(O)CNC(=O)c2ccc(F)cc2Cl)cn1 (centres undefined)	0.055%
CC(C)c1nc2n(n1)CC(NCC(=O)NCCC1=CCCCC1)CC2 (centres undefined)	-4.76%
CCn1cc(NC(=O)c2cccc(OCC(F)(F)F)n2)cn1	-9.43%
NC(=O)CCN(C(=O)c1cccc2c1OCO2)c1ccccc1	-16.5%
CN(Cc1ccc2c(c1)OCCO2)Cc1nnnn1-c1ccccc1	20.5%
CC(c1ccccc1)N(C)C(=O)CN1CCCc2cccc(F)c21 (centres undefined)	22.5%
CC(=O)c1ccc(S(=O)(=O)N2CCCC2CN2CCCC2)cc1 (centres undefined)	-1.35%
COc1ccccc1C1(CNCc2cccc(O)c2)CCOCC1	9.18%
CC(CNC(=O)c1c[nH]nn1)Oc1ccc(Cl)cc1 (centres undefined)	9.27%
Cc1nnc(SCCC(=O)N(C)Cc2ccc(F)cc2Cl)[nH]1	11.4%
CC(C)(C)c1nc(NS(=O)(=O)c2ccc(F)cc2)no1	4.71%
CCN1CCN(C(=O)NC(C)c2noc(-c3ccccc3)n2)CC1 (centres undefined)	-15.5%

From ChEMBL document CHEMBL4513216, “Probing the Open Global Health Chemical Diversity Library for Multistage-Active Starting Points for Next-Generation Antimalarials” (ACS Infect Dis, 2020)
